According to the EternaBench riboswitch data:

Tests used:
[1] = system: MS2 coat protein; experiment: apparent Kd, MS2 coat protein; higher = weaker binding; RNA-MaP array; theophylline 2 mM where present
Procedure, shortened: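 Stalled E. coli RNA polymerase transcribed each design on Illumina sequencing-chip clusters. The clusters were titrated with SNAP-549-labelled MS2 coat protein, starting at 0.7 or 1.5 nM and doubling up to 3 µM, first without ligand and then with constant ligand, in 100 mM Tris-HCl pH 7.5, 80 mM KCl, 4 mM MgCl2, BSA, DTT, yeast tRNA and Tween-20. Green signal was normalised to red-channel RNA signal and to the control-cluster median Fmax. The apparent Kd is the median of filtered binding-curve fits made for each cluster.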

[2] = system: MS2 coat protein; experiment: apparent Kd, MS2 coat protein; higher = weaker binding; RNA-MaP array
Procedure, shortened: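 Apparent Kd values come from the median of binding-curve fits to single clusters. To obtain them, designed RNAs transcribed on an Illumina sequencing chip from sequenced DNA templates were incubated at room temperature with fluorescently labeled MS2 coat protein at 1.5 nM to 3 μM, with or without input ligand, for 0.8–1.5 h at the lowest and 10–20 min at the highest concentrations. Designs measured on fewer than 10 clusters were excluded.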

[3] = designed as: OFF switch for theophylline, no ligand
[4] = ligand present: theophylline, designed as: OFF switch for theophylline
[5] = designed as: ON switch for theophylline, no ligand
[6] = ligand present: theophylline, designed as: ON switch for theophylline
[7] = designed as: OFF switch for flavin mononucleotide, no ligand
[8] = ligand present: flavin mononucleotide, designed as: OFF switch for flavin mononucleotide
[9] = designed as: ON switch for flavin mononucleotide, no ligand
[10] = ligand present: flavin mononucleotide, designed as: ON switch for flavin mononucleotide
[11] = designed as: ON switch for tryptophan, no ligand
[12] = ligand present: tryptophan, designed as: ON switch for tryptophan

ACGAACGAUAGUGAUACCAGACGAACAUGAGGAUCACCCAUGUUAUACACAUGGUUUAUUGUCCCUUGGCAGCACUUUAAGUUCG
apparent Kd [1, 3]: 147 nM
apparent Kd [1, 4]: 89.6 nM

AUCGUACCUGAUGAUACCAGCAAUUGCUCGUAACAUGAGGAUCACCCAUGUGACCAGUGAUGCCCUUGGCAGCAUGGUCGGUGCA
apparent Kd [1, 5]: 172 nM
apparent Kd [1, 6]: 38.5 nM

AGCGCUAUGCAUGAUACCAGCUACAUGAGGAUCACCCAUGUGCGUCAGAAAUGACUGUGUAGCCCUUGGCAGCAUAAAGCAUGUA
apparent Kd [1, 3]: 19.1 nM
apparent Kd [1, 4]: 46.3 nM

UAAAACAUGAGGAUCACCCAUGUAAAUGAUACCAGAGUGAUGAUCCUCCCUUGGCAGCAUAACGCUGAUUGGAAACAAUCAGCGA
apparent Kd [1, 5]: 130 nM
apparent Kd [1, 6]: 243 nM

UAAACACAUGAGGAUCACCCAUGUCAUGAUACCAGUCAACAUGAGGACCCUUGGCAGCAUAAAAUGGGUAACAUGAGGAUCACCC
apparent Kd [1, 3]: 38.4 nM
apparent Kd [1, 4]: 112 nM

UUCUACAUGAGGAUCACCCAUGUGGGUGAUACCAGCACUUUUUGGUGCCCUUGGCAGCACAUGAGAAUGCCGUAAAAUCGGCGAU
apparent Kd [1, 5]: 334 nM
apparent Kd [1, 6]: 500 nM

AAUAACAUGAGGAUCACCCAUGUAAAAGAUACCAGAGUGAUGAUCCUCCCUUGGCAGCUUAAACGCUAUUGGAAACAAUAGCGAA
apparent Kd [1, 5]: 70.2 nM
apparent Kd [1, 6]: 167 nM

GCUCAGGAAGGAUAUACUGAAGCUAACAUGAGGAUCACCCAUGUCCUAGGUAAGUAUCUGGUAGAAGGUCCGCGUA
apparent Kd [2, 7]: 24.9 nM
apparent Kd [2, 8]: 32.5 nM

UUUGAAAAGCAGAAGGUUCAUAACAUGAGGAUCACCCAUGUGACAUUAAUGAUCCGGUUUUUACGAAAGGAUAUGCUUCUCCUA
apparent Kd [2, 7]: 8.33 nM
apparent Kd [2, 8]: 32.6 nM

UAAGACGGGCGAGGAUAUACGAACUGGGUCAAAGUAGAAGGCGCGAGUCAUUGUUAUAAUCCAACAUGAGGAUCACCCAUGUCU
apparent Kd [2, 9]: 91.6 nM
apparent Kd [2, 10]: 15.6 nM

UUCUCACAUGAGGAUCACCCAUGUCUAAGGAGUACAGGAUAUGUGCCGUGAUUUUCGAGUACAGAAGGGUACAAUU
apparent Kd [2, 9]: 273 nM
apparent Kd [2, 10]: 33.6 nM

UACCAAAUCACAGGAUAUGAGGCGCCAGCUAGGUCAGAAGGGUGACAUGAGGAUCACCCAUGUUCGCAGAAAAUAAUUGCUAAG
apparent Kd [2, 9]: 688 nM
apparent Kd [2, 10]: 678 nM

AUUACCCAAGGAUAUUGCAAUUGAGACAUGAGGAUCACCCAUGUACUUCCGGGUGUCAAUCAAGAAGGUGGAUGUU
apparent Kd [2, 7]: 23.1 nM
apparent Kd [2, 8]: 20.9 nM

GCGUUGGCCACGGCCGCCACUCAGGUACCGCGCGUAGUGAACUUACAUGAGGAUCACCCAUGUCUGAGGACCGGGUGGCCGCCAC
apparent Kd [2, 11]: 37.3 nM
apparent Kd [2, 12]: 46.2 nM

AGCACAAAGUAGAAGGGUAGCACCGAUUUUCAUACAGGAUAUACGAAGGCAGGGUCAACAUGAGGAUCACCCAUGUUACCGCUU
apparent Kd [2, 9]: 5.59 nM
apparent Kd [2, 10]: 5.39 nM

GAAUUAAAUCAAGGAUAUCUGUGGAAGCGGACCUCUUACAUGAGGAUCACCCAUGUUCGCGAGCAAGAGAAGGUGAUUAGCGAA
apparent Kd [2, 7]: 414 nM
apparent Kd [2, 8]: 131 nM

UGGUACAUGAGGAUCACCCAUGUCCUCAUCCGAGGACCGGUACGGCCGCCACUCGAAAUUGCGAUCGGCACAAAACAAAUGCUUG
apparent Kd [2, 11]: 142 nM
apparent Kd [2, 12]: 143 nM

UGCCCAAACAUGAGGAUCACCCAUGUUGUGACCUCGGGAGCCAGAAGGGUAUUAAACAAGUCGGUACAGGAUAUGGUCUAGUAA
apparent Kd [2, 7]: 343 nM
apparent Kd [2, 8]: 214 nM

GAAGAACCCGGAGGAUAUGCAAAGGAACAUGAGGAUCACCCAUGUUUCUUUCGGAAAUCUAGUGAGCAGAAGGCCGAAAGGAAC
apparent Kd [2, 9]: 13.1 nM
apparent Kd [2, 10]: 7.95 nM

AGAAGUCCAGACUACACGUGGAAAAGCGAUACCAGACUCAUAGGUGUCCCUUGGCAGCGCGUAACAUGAGGAUCACCCAUGUGAU
apparent Kd [2, 3]: 142 nM
apparent Kd [2, 4]: 139 nM

GACACCGGUAUGGAGGAUAUGGGAGACAGUACAUGAGGAUCACCCAUGUCGUUAAGAAGAUAUCACCAGAAGGCCACUCGGUCGAG
apparent Kd [2, 9]: 13.5 nM
apparent Kd [2, 10]: 9.63 nM

AAAAUGGAUUGAACAUGAGGAUCACCCAUGUCCUGCCCGCAUUAGGAUAUCGAUAACUUGAGUACCGAGAAGGAAUGAUGAUCG
apparent Kd [2, 9]: 12.6 nM
apparent Kd [2, 10]: 13.2 nM

ACUUAGAGAUAGAAGGAUGGAGUCAGGGUCCACAUAGGAUAUAUCUUGCACGAAACAUGAGGAUCACCCAUGUUGGAAUCCUCU
apparent Kd [2, 7]: 30.4 nM
apparent Kd [2, 8]: 27.8 nM

GGCGUGUACACAGGAUAUGAUACAUGAGGAUCACCCAUGUUCGCGCUGGAUCUACGUGAGAACGAUCAGAAGGGUGCUGCAGGG
apparent Kd [2, 9]: 398 nM
apparent Kd [2, 10]: 229 nM

CCAGGACAUGAGGAUCACCCAUGUACGGUCAGCGAAGGAUAUAUUGCGUGGCGAGUGCUGAUAGAAGGUCGUAAAC
apparent Kd [2, 9]: 15 nM
apparent Kd [2, 10]: 10.9 nM

ACAUGAGGAUCACCCAUGUCUACGAAGGUCGAAAUUAAUACCAGAAGGCGCGUCGACUAAGAGUGCGAGGAUAUGGUGUGUCGA
apparent Kd [2, 9]: 52 nM
apparent Kd [2, 10]: 9.96 nM
